In article PMC5114201 (Drugs in R&D, 2016):
Ends that are not written are not given here.

Assays:
[1] = Safety and tolerability; format: in vivo, human; conditions: healthy subjects, 12-lead ECG at 1, 3, 6 and 12 h post dose, all cohorts
Summary of the method: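 Single-blind, randomized, placebo-controlled dose escalation in healthy adults. Each cohort of six had four on drug and two on sterile-water placebo. Drug was dissolved in sterile water and drunk standing, then 200 ml water, at 08:00 after fasting from midnight. A 12-lead ECG was taken pre-dose and at 1, 3, 6 and 12 h. Vital signs and clinical laboratory tests were also monitored.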

[2] = tested on: Caco-2 monolayer; conditions: cited from earlier work
[3] = Urinalysis, phase I study; format: in vivo, human; conditions: healthy subjects, n = 4
Summary of the method: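 Healthy volunteers were randomized within each dose cohort to oral drug solution in sterile water (four subjects) or sterile-water placebo (two subjects). They fasted from midnight, were dosed at 08:00 and had no food for 2 h afterwards. Urinalysis was done before dosing and 24 h after. Dipstick-type read-outs were compared with normal ranges or indications.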

[4] = intravenously administered into rats; ref unpublished preclinical toxicological data; cited from earlier work
[5] = Vital signs after single oral dose, phase I study; format: in vivo, human; conditions: 24 h post dose, healthy subjects, mean ± SD, n = 4
Summary of the method: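 In cohorts of four drug and two placebo (sterile water) subjects, a single oral solution was taken at 08:00 after an overnight fast, followed by 200 ml water. Blood pressure, heart rate, pulse oximetry, temperature and breathing rate were recorded pre-dose and at 0.25–24 h post dose. Values were reported as mean ± SD (range) and compared against placebo.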

[6] = 0.08 mg/kg single oral dose, 0 h pre dose (baseline)
[7] = 0.08 mg/kg single oral dose, 24 h post dose
[8] = 0.7 mg/kg single oral dose, 0 h pre dose (baseline)
[9] = 0.7 mg/kg single oral dose, 24 h post dose

## RVYIHPFHL [DAA-I, Des-aspartate-angiotensin I]
[1]
  ECGs: normal
[2]
  Transport across Caco-2 monolayer: cross the Caco-2 monolayer via passive diffusion
[3]; [6]
  Urine bilirubin: Negative
  Urine glucose: Normal
  Urine haemoglobin: Negative
  Urine ketones: Negative
  Urine nitrite: Negative
  Urine protein: Negative
  Urine urobilinogen: Normal
[3]; [7]
  Urine bilirubin: Negative
  Urine glucose: Normal
  Urine haemoglobin: Negative
  Urine ketones: Negative
  Urine nitrite: Negative
  Urine protein: Negative
  Urine urobilinogen: Normal
[3]; [8]
  Urine bilirubin: Negative
  Urine glucose: normal
  Urine haemoglobin: Negative
  Urine ketones: Negative
  Urine nitrite: Negative
  Urine protein: Negative
  Urine urobilinogen: Normal
[3]; [9]
  Urine bilirubin: Negative
  Urine glucose: normal
  Urine haemoglobin: Negative
  Urine ketones: Negative
  Urine nitrite: Negative
  Urine protein: Negative
  Urine urobilinogen: Normal
[4]
  Time to degradation by plasma enzymes: 2 to 5 min
[5]; 0.08 mg/kg single oral dose
  Blood pressure, diastolic: 68 ± 5 mmHg
  Blood pressure, systolic: 120 ± 4 mmHg
[5]; 0.7 mg/kg single oral dose
  Blood pressure, diastolic: 67 ± 7 mmHg
  Blood pressure, systolic: 114 ± 7 mmHg
